Laboratory results reported in ChEMBL document CHEMBL3797058, “Sorazolons, Carbazole Alkaloids from Sorangium cellulosum Strain Soce375” (J Nat Prod, 2016).
Converted amounts (≈) assume the structure as drawn. The source made the active and inactive calls. No cut-off for these calls is given here.

What was measured:
Staphylococcus aureus = assay: Antimicrobial activity against Staphylococcus aureus Newman by serial dilution method; format: functional
How it was run: (§1)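 MIC by serial dilution (150 μL) in 96-well tissue-culture plates; 20 μL aliquots of compound at 1 mg/mL tested; methanol as negative control.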

Micrococcus luteus = assay: Antimicrobial activity against Micrococcus luteus DSM 1790 by serial dilution method; format: functional; how it was run: as §1
[1] = tested on: Mycolicibacterium smegmatis; assay: Antimicrobial activity against Mycobacterium smegmatis ATCC 700084 by serial dilution method; format: functional, organism-based; how it was run: as §1
Bacillus subtilis = assay: Antimicrobial activity against Bacillus subtilis DSM 10 by serial dilution method; format: functional; how it was run: as §1
Escherichia coli [2] = assay: Antimicrobial activity against Escherichia coli DSM 1116 by serial dilution method; format: functional, organism-based; how it was run: as §1
Escherichia coli [3] = assay: Antimicrobial activity against Escherichia coli TolC by serial dilution method; format: functional; how it was run: as §1
Pseudomonas aeruginosa = assay: Antimicrobial activity against Pseudomonas aeruginosa PA14 by serial dilution method; format: functional; how it was run: as §1
Wickerhamomyces anomalus = assay: Antimicrobial activity against Wickerhamomyces anomalus DSM 6766 by serial dilution method; format: functional, organism-based; how it was run: as §1
Candida albicans = assay: Antimicrobial activity against Candida albicans DSM 1665 by serial dilution method; format: functional, organism-based; how it was run: as §1
Mucor hiemalis = assay: Antimicrobial activity against Mucor hiemalis DSM 2656 by serial dilution method; format: functional; how it was run: as §1
L929 = assay: Cytotoxicity against mouse L929 cells; format: cell-based
How it was run: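 Mouse fibroblast L929 cells exposed to 3.0 μL of each compound; MIC determined by serial dilution (60 μL) in 96-well tissue-culture plates.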

[4] = Mus musculus, L929, read-out: IC50

| Compound | MIC (Staphylococcus aureus) | MIC (Micrococcus luteus) | MIC [1] | MIC (Bacillus subtilis) | MIC (Escherichia coli [2]) | MIC (Escherichia coli [3]) | MIC (Pseudomonas aeruginosa) | MIC (Wickerhamomyces anomalus) | MIC (Candida albicans) | MIC (Mucor hiemalis) | IC50 (L929; l929) | IC50 (L929; [4]) |
| --- | --- | --- | --- | --- | --- | --- | --- | --- | --- | --- | --- | --- |
| C[C@@]1(O)C(=O)Cc2c([nH]c3ccccc23)[C@@]1(C)O | inactive | inactive | inactive | inactive | inactive | inactive | inactive | inactive | inactive | inactive | Not Active | – |
| C=C1c2[nH]c3ccccc3c2C[C@@H](O)[C@@]1(C)O | inactive | inactive | inactive | inactive | inactive | inactive | inactive | inactive | inactive | inactive | Not Active | – |
| C[C@@]1(O)C(=O)C(=O)c2c([nH]c3ccccc23)[C@@]1(C)O | inactive | inactive | inactive | inactive | inactive | inactive | inactive | inactive | inactive | inactive | Not Active | – |
| CO[C@]1(C)c2[nH]c3ccccc3c2CC(=O)[C@@]1(C)O | inactive | inactive | inactive | inactive | inactive | inactive | inactive | inactive | inactive | inactive | Not Active | – |

Further lines, with some results ahead:

| MIC (Staphylococcus aureus) | MIC (Micrococcus luteus) | MIC [1] | MIC (Bacillus subtilis) | MIC (Escherichia coli [2]) | MIC (Escherichia coli [3]) | MIC (Pseudomonas aeruginosa) | MIC (Wickerhamomyces anomalus) | MIC (Candida albicans) | MIC (Mucor hiemalis) | Compound | IC50 (L929; l929) | IC50 (L929; [4]) |
| --- | --- | --- | --- | --- | --- | --- | --- | --- | --- | --- | --- | --- |
| 33.3 µg/mL (≈ 158 µM) | 33.3 µg/mL (≈ 158 µM) | inactive | 16.6 µg/mL (≈ 78.6 µM) | inactive | 67 µg/mL (≈ 317 µM) | inactive | inactive | inactive | inactive | Cc1c(O)cc2c([nH]c3ccccc32)c1C | – | 85.2 µM |
| 16.6 µg/mL (≈ 60.7 µM) | 16.6 µg/mL (≈ 60.7 µM) | inactive | 8.3 µg/mL (≈ 30.4 µM) | inactive | inactive | inactive | inactive | inactive | inactive | CO[C@]1(C)c2[nH]c3ccccc3c2C(=O)C(=O)[C@@]1(C)O | – | 76.8 µM |
| 16.6 µg/mL (≈ 39.5 µM) | 16.6 µg/mL (≈ 39.5 µM) | inactive | 16.6 µg/mL (≈ 39.5 µM) | inactive | 33.3 µg/mL (≈ 79.2 µM) | inactive | inactive | inactive | 67 µg/mL (≈ 159 µM) | Cc1c(O)c(-c2c(O)c(C)c(C)c3[nH]c4ccccc4c23)c2c([nH]c3ccccc32)c1C | – | 4.99 µM |
| inactive | inactive | inactive | inactive | inactive | inactive | inactive | inactive | inactive | inactive | C[C@@]1(O)C(=O)[C@H]([C@H]2C(=O)[C@@](C)(O)[C@](C)(O)c3[nH]c4ccccc4c32)c2c([nH]c3ccccc23)[C@@]1(C)O | Not Active | – |
| inactive | inactive | inactive | inactive | inactive | inactive | inactive | inactive | inactive | inactive | Cc1ccc2c([nH]c3ccccc32)c1C=O | Not Active | – |
